Active and inactive are the calls of the source. The calls are words filed in the database; no cut-off is given here.
Assays:
Assay type in all cases: functional
SK-OV-3 = test: Growth inhibition of human SKOV3 cells at 20 uM after 72 hrs by alamar blue assay; settings: for inhibition of growth at 20 µM: SK-OV-3, 72 h, read-out: GI
Summary of the method: (§1)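 Single-concentration screen at 20 μM with 72 h exposure across a panel of cancer lines: lung A549, pancreatic AsPC1, colon HT29, breast MDA-MB-231, prostate PC3, ovarian SKOV3 and bone U2OS. Growth inhibition read after 72 h.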

U2OS = test: Growth inhibition of human U2OS cells at 20 uM after 72 hrs by alamar blue assay; settings: for inhibition of growth at 20 µM: read-out: GI; summary of the method: as §1
A549 = test: Growth inhibition of human A549 cells at 20 uM after 72 hrs by alamar blue assay; settings: for inhibition of growth at 20 µM: A549, 72 h, read-out: GI; summary of the method: as §1
HT-29 = test: Growth inhibition of human HT-29 cells at 20 uM after 72 hrs by alamar blue assay; settings: for inhibition of growth at 20 µM: HT-29, 72 h, read-out: GI; summary of the method: as §1
ASPC1 = test: Growth inhibition of human AsPC1 cells at 20 uM after 72 hrs by alamar blue assay; settings: for inhibition of growth at 20 µM: ASPC1, 72 h, read-out: GI; summary of the method: as §1
PC-3 = test: Growth inhibition of human PC3 cells at 20 uM after 72 hrs by alamar blue assay; settings: for inhibition of growth at 20 µM: PC-3, 72 h, read-out: GI; summary of the method: as §1
MDA-MB-231 = test: Growth inhibition of human MDA-MB-231 cells at 20 uM after 72 hrs by alamar blue assay; settings: for inhibition of growth at 20 µM: MDA-MB-231, 72 h, read-out: GI; summary of the method: as §1

## CC(=O)Nc1ccc2nc(-c3cccs3)c(-c3cccs3)nc2c1
SK-OV-3
  growth inhibition (GI): inactive
U2OS
  growth inhibition (GI): inactive
A549
  growth inhibition (GI): inactive
HT-29
  growth inhibition (GI): inactive
ASPC1
  growth inhibition (GI): inactive
PC-3
  growth inhibition (GI): inactive
MDA-MB-231
  growth inhibition (GI): inactive

## O=[N+]([O-])c1ccc(NC(=S)Nc2ccc3nc(-c4ccco4)c(-c4ccco4)nc3c2)cc1
SK-OV-3
  growth inhibition (GI): inactive
U2OS
  inhibition of growth at 20 µM: 32.2%
A549
  inhibition of growth at 20 µM: 19.2%
HT-29
  inhibition of growth at 20 µM: 42%
ASPC1
  growth inhibition (GI): inactive
PC-3
  inhibition of growth at 20 µM: 43.4%
MDA-MB-231
  inhibition of growth at 20 µM: 9%

## Cc1ccc(S(=O)(=O)N(c2ccc3nc(-c4cccs4)c(-c4cccs4)nc3c2)S(=O)(=O)c2ccc(C)cc2)cc1
SK-OV-3
  growth inhibition (GI): inactive
U2OS
  growth inhibition (GI): inactive
A549
  growth inhibition (GI): inactive
HT-29
  growth inhibition (GI): inactive
ASPC1
  growth inhibition (GI): inactive
PC-3
  growth inhibition (GI): inactive
MDA-MB-231
  growth inhibition (GI): inactive

## Cc1nc2ccc(NC(=O)NN3CCC(Cc4ccccc4)CC3)cc2nc1C
SK-OV-3
  inhibition of growth at 20 µM: 8.9%
U2OS
  inhibition of growth at 20 µM: 33.5%
A549
  inhibition of growth at 20 µM: 40.3%
HT-29
  inhibition of growth at 20 µM: 16.3%
ASPC1
  growth inhibition (GI): inactive
PC-3
  inhibition of growth at 20 µM: 30.6%
MDA-MB-231
  inhibition of growth at 20 µM: 12.4%

## Cc1nc2ccc(NC(=O)N3CCCCC3)cc2nc1C
SK-OV-3
  growth inhibition (GI): inactive
U2OS
  growth inhibition (GI): inactive
A549
  growth inhibition (GI): inactive
HT-29
  growth inhibition (GI): inactive
ASPC1
  growth inhibition (GI): inactive
PC-3
  growth inhibition (GI): inactive
MDA-MB-231
  growth inhibition (GI): inactive

## CC(=O)Nc1ccc2nc(-c3ccccc3)c(-c3ccccc3)nc2c1
SK-OV-3
  growth inhibition (GI): inactive
U2OS
  growth inhibition (GI): inactive
A549
  growth inhibition (GI): inactive
HT-29
  growth inhibition (GI): inactive
ASPC1
  growth inhibition (GI): inactive
PC-3
  growth inhibition (GI): inactive
MDA-MB-231
  growth inhibition (GI): inactive

## Cc1ccc(S(=O)(=O)Nc2ccc3nc(-c4ccccc4)c(-c4ccccc4)nc3c2)cc1
SK-OV-3
  growth inhibition (GI): inactive
U2OS
  growth inhibition (GI): inactive
A549
  growth inhibition (GI): inactive
HT-29
  growth inhibition (GI): inactive
ASPC1
  growth inhibition (GI): inactive
PC-3
  growth inhibition (GI): inactive
MDA-MB-231
  growth inhibition (GI): inactive

## CC(=O)Nc1ccc2nc(-c3ccco3)c(-c3ccco3)nc2c1
SK-OV-3
  inhibition of growth at 20 µM: 9%
U2OS
  growth inhibition (GI): inactive
A549
  inhibition of growth at 20 µM: 57.8%
HT-29
  inhibition of growth at 20 µM: 7.6%
ASPC1
  growth inhibition (GI): inactive
PC-3
  inhibition of growth at 20 µM: 57.7%
MDA-MB-231
  inhibition of growth at 20 µM: 20.3%

## O=C(Nc1ccc2nc(-c3ccco3)c(-c3ccco3)nc2c1)NN1CCC(Cc2ccccc2)CC1
SK-OV-3
  inhibition of growth at 20 µM: 47.6%
U2OS
  inhibition of growth at 20 µM: 80.3%
A549
  inhibition of growth at 20 µM: 93.1%
HT-29
  inhibition of growth at 20 µM: 55.2%
ASPC1
  inhibition of growth at 20 µM: > 100%
PC-3
  inhibition of growth at 20 µM: > 100%
MDA-MB-231
  inhibition of growth at 20 µM: 90.8%

## O=C(Nc1ccc2nc(-c3ccco3)c(-c3ccco3)nc2c1)N1CCCC1
SK-OV-3
  inhibition of growth at 20 µM: 16.9%
U2OS
  inhibition of growth at 20 µM: 46.5%
A549
  inhibition of growth at 20 µM: 23.3%
HT-29
  inhibition of growth at 20 µM: 16.7%
ASPC1
  inhibition of growth at 20 µM: 11.6%
PC-3
  inhibition of growth at 20 µM: 53.1%
MDA-MB-231
  inhibition of growth at 20 µM: 18.2%

## O=[N+]([O-])c1ccc(NC(=S)Nc2ccc3nc(-c4cccs4)c(-c4cccs4)nc3c2)cc1
SK-OV-3
  growth inhibition (GI): inactive
U2OS
  inhibition of growth at 20 µM: 50.6%
A549
  growth inhibition (GI): inactive
HT-29
  inhibition of growth at 20 µM: 23.9%
ASPC1
  growth inhibition (GI): inactive
PC-3
  inhibition of growth at 20 µM: 19.5%
MDA-MB-231
  inhibition of growth at 20 µM: 53.3%
